Results: ChEMBL document CHEMBL1133127, “Activation of antibacterial prodrugs by peptide deformylase” (Bioorg Med Chem Lett, 2000)

Key:
Escherichia coli [1] = test: The compound was tested for its antibacterial activity against Escherichia coli BL21(DE3) cells in luria broth; type: functional, organism-based
[2] = Half-life was determined; type: ADME; conditions: human
Outline: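 Deformylated intermediate cyclizes to diketopiperazine, releasing FdU. Followed by C18 HPLC at 214 nm after PDF treatment in 20 mM sodium phosphate pH 7.4. First-order fit of ln(A0/A) versus time; half-life taken from the fit.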

Escherichia coli [3] = test: The compound was tested for activation by purified Escherichia coli PDF in vitro by measuring deformylation at pH 7.4; type: functional
Outline: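 Purified E. coli PDF added to prodrug (~1 mM) in 20 mM sodium phosphate pH 7.4. Aliquots taken over time and quenched with equal volume 100 mM TFA. Analysed by C18 HPLC at 214 nm; kcat/KM derived from deformylation to intermediate.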

[4] = system: Staphylococcus epidermidis; test: The compound was tested for its antibacterial activity against Staphylococcus epidermidis.; type: functional, organism-based
[5] = system: Staphylococcus epidermidis; test: Compound was tested for its antibacterial activity against Staphylococcus epidermidis; type: functional, organism-based
Escherichia coli [6] = test: Compound was tested for its antibacterial activity against Escherichia coli BL21(DE3) cells in luria broth; type: functional, organism-based

| Compound | IC50 (Escherichia coli [1]) | half-life [2] | k cat/Km (Escherichia coli [3]) | IC50 [4] | IC50 [5] | IC50 (Escherichia coli [6]) |
| --- | --- | --- | --- | --- | --- | --- |
| CSCC[C@H](NC=O)C(=O)N1CCC[C@@H]1C(=O)OCC1OC(n2cc(F)c(=O)[nH]c2=O)CC1O (some centres not stated) | > 100 µM | 15.2 min | – | – | – | – |
| CSCC[C@H](NC=O)C(=O)N(C)[C@@H](CC(C)C)C(=O)OCC1OC(n2cc(F)c(=O)[nH]c2=O)CC1O (some centres not stated) | > 100 µM | 2.07 min | 1650 M⁻¹ s⁻¹ | – | – | – |
| CSCC[C@H](NC=O)C(=O)N1CCC[C@H]1C(=O)OCC1OC(n2cc(F)c(=O)[nH]c2=O)CC1O (some centres not stated) | > 100 µM | 4.68 min | – | – | – | – |
| CSCC[C@H](NC=O)C(=O)NC(C)(C)C(=O)OCC1OC(n2cc(F)c(=O)[nH]c2=O)CC1O (some centres not stated) | – | 51.1 min | 28900 M⁻¹ s⁻¹ | 50 µM | ~50 µM | > 100 µM |
